Assay results as given in ChEMBL document CHEMBL1155274, “Synthesis of some novel pyrazolo[3,4-b]pyridine and pyrazolo[3,4-d]pyrimidine derivatives bearing 5,6-diphenyl-1,2,4-triazine moiety as potential antimicrobial agents” (Eur J Med Chem, 2009).
≈ marks a conversion by molar mass, not a printed value.

Tests used:
Staphylococcus aureus [1] = assay: Antimicrobial activity against Staphylococcus aureus MTCCB 737 at 100 ug/mL after 16 to 20 hrs by disk diffusion method; format: functional; settings: read-out: IZ
Method in brief: (§1)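 Nutrient agar disc diffusion against bacterial strains, compounds in DMSO at a single test concentration. DMSO blank; tetracycline as reference drug. Plates incubated 16–20 h at 37 °C, and the inhibition zone was measured.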

[2] = tested on: Staphylococcus epidermidis; assay: Antimicrobial activity against Staphylococcus epidermidis MTCCB 1824 at 100 ug/mL after 16 to 20 hrs by disk diffusion method; format: functional; settings: read-out: IZ; method in brief: as §1
Escherichia coli [3] = assay: Antimicrobial activity against Escherichia coli MTCCB 1652 at 100 ug/mL after 16 to 20 hrs by disk diffusion method; format: functional; settings: read-out: IZ; method in brief: as §1
Aspergillus fumigatus [4] = assay: Antimicrobial activity against Aspergillus fumigatus at 100 ug/mL after 3 to 4 days by disk diffusion method; settings: read-out: IZ
Alternaria alternata [5] = assay: Antimicrobial activity against Alternaria alternata at 100 ug/mL after 3 to 4 days by disk diffusion method; settings: read-out: IZ
Aspergillus niger [6] = assay: Antimicrobial activity against Aspergillus niger at 100 ug/mL after 3 to 4 days by disk diffusion method; settings: read-out: IZ
Aspergillus niger [7] = assay: Antimicrobial activity against Aspergillus niger at 30 ug/mL after 3 to 4 days by disk diffusion method; settings: read-out: IZ
Alternaria alternata [8] = assay: Antimicrobial activity against Alternaria alternata at 30 ug/mL after 3 to 4 days by disk diffusion method; settings: read-out: IZ
Aspergillus niger [9] = assay: Antimicrobial activity against Aspergillus niger after 24 hrs by serial dilution method; format: functional
Method in brief: (§2)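 Tube serial dilution in nutrient broth at compound levels of 6.25, 12.5, 25, 50 and 100. Each tube received standardized microbial suspension (10^7 cells/mL) and was incubated 24 h at 37 °C. MIC was the lowest concentration preventing growth, i.e. maintaining or reducing inoculum viability.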

Alternaria alternata [10] = assay: Antimicrobial activity against Alternaria alternata after 24 hrs by serial dilution method; format: functional; method in brief: as §2
Aspergillus fumigatus [11] = assay: Antimicrobial activity against Aspergillus fumigatus at 30 ug/mL after 3 to 4 days by disk diffusion method; settings: read-out: IZ
Artemia salina = assay: Toxicity against Artemia salina assessed as number of the nauplii died after 24 hrs; format: organism-based; settings: in vivo
Method in brief: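 Artemia salina eggs were hatched in sea salt water (38 g/L) at 37 °C for 48 h with constant oxygen to give nauplii. Stocks were 10 mg per 2 mL DMSO, and five dilutions were run in triplicate with about 10 nauplii per vial. A DMSO-only vial served as control.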

Staphylococcus aureus [12] = assay: Antimicrobial activity against Staphylococcus aureus MTCCB 737 after 24 hrs by serial dilution method; format: functional; settings: MTCCB 737, 24 h; method in brief: as §2
Escherichia coli [13] = assay: Antimicrobial activity against Escherichia coli MTCCB 1652 after 24 hrs by serial dilution method; format: functional; settings: MTCCB 1652, 24 h; method in brief: as §2

Row | Molecule | zone of inhibition at 100 µg/mL (Staphylococcus aureus [1]) [mm] | zone of inhibition at 100 µg/mL [2] [mm] | zone of inhibition at 100 µg/mL (Escherichia coli [3]) [mm] | zone of inhibition at 100 µg/mL (Aspergillus fumigatus [4]) [mm] | zone of inhibition at 100 µg/mL (Alternaria alternata [5]) [mm] | zone of inhibition at 100 µg/mL (Aspergillus niger [6]) [mm] | zone of inhibition at 30 µg/mL (Aspergillus niger [7]) [mm] | zone of inhibition at 30 µg/mL (Alternaria alternata [8]) [mm] | MIC (Aspergillus niger [9]) [µg/mL] | MIC (Alternaria alternata [10]) [µg/mL] | zone of inhibition at 30 µg/mL (Aspergillus fumigatus [11]) [mm] | LC50 (Artemia salina) [ppm] | MIC (Staphylococcus aureus [12]) [µg/mL] | MIC (Escherichia coli [13]) [µg/mL]
1 | CSc1nn(-c2nnc(-c3ccccc3)c(-c3ccccc3)n2)c2nc(C)[nH]c(=O)c12 | 14 | 11 | 5 | 12 | 10 | 9 | – | – | – | – | – | – | – | –
2 | CC(=O)N1CCN(c2ccc(OCC3COC(Cn4ccnc4)(c4ccc(Cl)cc4Cl)O3)cc2)CC1 (stereo not drawn) [KETOCONAZOLE] | – | – | – | – | – | – | 20 | 21 | 6.25 (≈ 11.8 µM) | 6.25 (≈ 11.8 µM) | 18 | – | – | –
3 | Nc1nc(=S)[nH]c2nn(-c3nnc(-c4ccccc4)c(-c4ccccc4)n3)c(N)c12 | 9 | 11 | 13 | 11 | 2 | 7 | – | – | – | – | – | – | – | –
4 | BLEOMYCIN | – | – | – | – | – | – | – | – | – | – | – | 0.41 | – | –
5 | O=C(O)c1cc(O)c(O)c(O)c1 [GALLIC ACID] | – | – | – | – | – | – | – | – | – | – | – | 4.53 | – | –
6 | CSc1nn(-c2nnc(-c3ccccc3)c(-c3ccccc3)n2)c(N)c1C#N | 12 | 7 | 3 | 8 | 0 | 6 | – | – | – | – | – | – | – | –
7 | S=c1nc2c3c(n(-c4nnc(-c5ccccc5)c(-c5ccccc5)n4)nc3[nH]1)N=C(c1ccccc1)N2 | 16 | 13 | 9 | 9 | 5 | 11 | – | – | – | – | – | – | – | –
8 | Cc1nc2c(c(=O)[nH]1)c1nnc(C)c(=O)n1n2-c1nnc(-c2ccccc2)c(-c2ccccc2)n1 | 28 | 26 | 29 | 19 | 16 | 15 | – | – | 25 (≈ 53.9 µM) | 50 (≈ 108 µM) | – | 6.49 | 25 (≈ 53.9 µM) | 12.5 (≈ 27 µM)
9 | CSc1nn(-c2nnc(-c3ccccc3)c(-c3ccccc3)n2)c2nc(C)c3c(=O)[nH]cnc3c12 | 17 | 17 | 10 | 11 | 12 | 10 | – | – | – | – | – | – | – | –
